The text below walks through data of ChEMBL document CHEMBL3243935, “Analgesic and tranquilizing activity of 5,8-disubstituted 2-aminomethyl-3,4-dihydronaphthalenes” (J Med Chem, 1978).

The test system of data set [1] is Mus musculus. Nature of the data set: Analgesic activity in Swiss CD mouse assessed as elevation of response latency at 100 mg/kg, ip measured 0.5 hr post treatment by tail flick method relative to control. Format: functional. To be noted: route intraperitoneal. A digest of the protocol: (§1)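 Male mice, about 20 g, dosed ip in saline (solution or suspension). High-intensity heat was focused on the tail, and latency to a sudden tail flick was timed, with a 10-s cutoff. Tests ran at 0.5 and 2 h post-dose, with at least ten mice per dose. Percent control = mean latency ÷ mean control latency × 100; 200% was the lower bound of activity.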
Background: Thermal pain tests record how soon the animal reacts.

Data set [2] has as its system Mus musculus. Nature of the data set: Analgesic activity in Swiss CD mouse at 100 mg/kg, ip measured 0.5 hr post treatment by hot-plate method relative to control. Format: functional. To be noted: route intraperitoneal. A digest of the protocol:
(§2)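 Male mice, about 20 g, dosed ip in saline. Each mouse was dropped into a glass cylinder on an aluminium plate held at 57 °C. Latency to the first flick of a hind foot was timed at 0.5 and 2 h post-dose, with a 10-s cutoff. At least ten mice per dose. Percent control = mean latency ÷ mean control latency × 100; 200% was the lower bound of activity.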

Data set [3] has as its system Mus musculus. Nature of the data set: Analgesic activity in Swiss CD mouse assessed as elevation of response latency at 100 mg/kg, ip measured 2 hrs post treatment by tail flick method relative to control. Format: functional. To be noted: route intraperitoneal. In short, it runs like this:
as §1

Data set [4] deals with Mus musculus. Nature of the data set: Analgesic activity in Swiss CD mouse at 100 mg/kg, ip measured 2 hrs post treatment by hot-plate method relative to control. Format: functional. Particulars: route intraperitoneal. A digest of the protocol: as §2
The nature of data set [5]: Toxicity in ip dosed Swiss CD mouse measured 0.5 to 2 hrs post treatment. Format: organism-based. Particulars: in vivo.
In data set [6] the test system is Mus musculus. Nature of the data set: Analgesic activity in Swiss CD mouse at 32 mg/kg, ip measured 2 hrs post treatment by hot-plate method relative to control. Format: functional. To be noted: route intraperitoneal. In short, it runs like this:
as §2

Data set [7] concerns Mus musculus. Nature of the data set: Analgesic activity in Swiss CD mouse at 32 mg/kg, ip measured 0.5 hr post treatment by hot-plate method relative to control. Format: functional. Particulars: route intraperitoneal. A digest of the protocol:
as §2

In data set [8] the test system is Mus musculus. Nature of the data set: Analgesic activity in Swiss CD mouse assessed as elevation of response latency at 32 mg/kg, ip measured 0.5 hr post treatment by tail flick method relative to control. Format: functional. Particulars: route intraperitoneal. In short, it runs like this:
as §1

The subject of data set [9] is Mus musculus. Nature of the data set: Analgesic activity in Swiss CD mouse assessed as elevation of response latency at 32 mg/kg, ip measured 2 hrs post treatment by tail flick method relative to control. Format: functional. Particulars: route intraperitoneal. A digest of the protocol: as §1

With `CCC(=O)O[C@](Cc1ccccc1)(c1ccccc1)[C@H](C)CN(C)C` [PROPOXYPHENE], the Activity in the data set with Mus musculus [1] was 169%; in the data set with Mus musculus [2], 139%; with Mus musculus [3] it was 146%; in the data set on Mus musculus [4] it was 138%.
On the same counts, the results for `COc1ccc(Cl)c2c1CCC(CN1CCC(O)(c3ccc(Cl)cc3)CC1)=C2.O=S(=O)(O)O` are 162%, 177%, 123% and 102%.
On the same counts, the results for `COc1ccc(Cl)c2c1CCC(CN1CCC(C(=O)N3CCOCC3)CC1)=C2.Cl` are 162%, 107%, 133% and 95%.
In the case of `COc1ccc(C)c2c1CCC(CN1CCCC1)=C2.Cl`, the LD50 – broadly, the dose at which mortality reaches 50% – in data set [5] was 32 mg/kg. Further, the Activity came out at 145% in the data set on Mus musculus [6], 177% in the data set with Mus musculus [7], 177% with Mus musculus [8] and 135% with Mus musculus [9].
Take `COc1ccc2c(c1)CCC(CN1CCCC1)=C2.Cl`: the Activity came to 92% in the data set on Mus musculus [1], 96% with Mus musculus [2], 92% in the data set on Mus musculus [3] and 103% in the data set on Mus musculus [4].
For the compound `C=CCNCC1=Cc2c(Cl)ccc(OC)c2CC1.Cl`, the Activity was found to be 131% in the data set with Mus musculus [1], 158% in the data set with Mus musculus [2], 108% in the data set on Mus musculus [3] and 115% in the data set on Mus musculus [4].
With `COc1ccc(Cl)c2c1CCC(CN1CCC(O)CC1)=C2.Cl`, the Activity in the data set with Mus musculus [1] amounted to 239%; in the data set with Mus musculus [2], 174%; with Mus musculus [3] it was 180%; with Mus musculus [4], 142%.
The matching figures for `COc1ccc(Cl)c2c1CCC(CN1CCN(c3cccc(C(F)(F)F)c3)CC1)=C2.O`: 119%, 167%, 118% and 149%.
Regarding `COc1ccc(F)c2c1CCC(CN1CCCC1)=C2.Cl`, the LD50 in data set [5] was found to be 32 mg/kg. For the same compound, the Activity is recorded as 149% with Mus musculus [6], 183% in the data set on Mus musculus [7], 170% in the data set on Mus musculus [8] and 141% with Mus musculus [9].
For `COc1ccc(Cl)c2c1CCC(CN1CCN(C)CC1)=C2`, the Activity in the data set on Mus musculus [1] is reported as 198%; in the data set on Mus musculus [2] it was 274%; with Mus musculus [3] it was 137%; in the data set with Mus musculus [4], 218%.
The matching figures for `COc1ccc(Cl)c2c1CCC(CN1CCCCC1)=C2.Cl`: 212%, 155%, 167% and 127%.
Consider `COc1ccc(Cl)c2c1CCC(CN1CCC(C(C)=O)(c3ccccc3)CC1)=C2.Cl`, for which the Activity was 134% with Mus musculus [1], 143% with Mus musculus [2], 122% with Mus musculus [3] and 124% with Mus musculus [4].
The matching figures for `COc1ccc(Cl)c2c1CCC(CN1CCN(CCO)CC1)=C2`: 187%, 249%, 191% and 236%.
On the same counts, the results for `C=CCN1CCN(CC2=Cc3c(Cl)ccc(OC)c3CC2)CC1.Cl` are 159%, 164%, 137% and 127%.
The matching figures for `COc1ccc(Cl)c2c1CCC(CNCC1CC1)=C2.Cl`: 203%, 224%, 162% and 171%.
For `COc1ccc(OC)c2c1C=C(CN1CCCC1)CC2.Cl`, in [5], the LD50 was determined as 32 mg/kg. The Activity is given as 132% in the data set on Mus musculus [6], 177% with Mus musculus [7], 111% with Mus musculus [8] and 99% with Mus musculus [9].
In the case of `COc1ccc(N2CCN(CC3=Cc4c(Cl)ccc(OC)c4CC3)CC2)cc1`, the Activity in the data set on Mus musculus [1] is on record as 131%; in the data set on Mus musculus [2] it was 129%; in the data set with Mus musculus [3], 123%; in the data set on Mus musculus [4], 120%.
The matching figures for `COc1ccc(Cl)c2c1CCC(CN1CCC(c3ccccc3)CC1)=C2.O`: 109%, 233%, 106% and 171%.
On the same counts, the results for `CCOC(=O)N1CCN(CC2=Cc3c(Cl)ccc(OC)c3CC2)CC1.Cl` are 223%, 274%, 199% and 233%.
The matching figures for `CNC(=O)C1CCN(CC2=Cc3c(Cl)ccc(OC)c3CC2)CC1.Cl.O`: 208%, 221%, 166% and 167%.
The compound `Br.COc1cccc2c1CCC(CN1CCCC1)=C2` registered an LD50 in data set [5] of 32 mg/kg. Moreover, the Activity in the data set on Mus musculus [6] is given as 103%; in the data set with Mus musculus [7], 129%; in the data set with Mus musculus [8], 80%; in the data set on Mus musculus [9], 90%.
With `COc1ccc(Cl)c2c1CCC(CN1CCN(S(N)(=O)=O)CC1)=C2.Cl`, the Activity in the data set with Mus musculus [1] was 104%; with Mus musculus [2], 123%; with Mus musculus [3] it was 88%; in the data set with Mus musculus [4] it was 109%.
The matching figures for `COc1ccc(Cl)c2c1CCC(CN1CCC(C(=O)NC3CCCCC3)CC1)=C2`: 219%, 107%, 154% and 95%.
As for `COc1ccc(Cl)c2c1CCC(CN1CCC(C)CC1)=C2.Cl`, the LD50 in data set [5] is 32 mg/kg. Further, the Activity stood at 135% in the data set on Mus musculus [6], 158% with Mus musculus [7], 128% in the data set with Mus musculus [8] and 115% in the data set with Mus musculus [9].
Consider `CCC(=O)OC1CCN(CC2=Cc3c(Cl)ccc(OC)c3CC2)CC1.Cl`, for which the Activity with Mus musculus [1] was 237%; in the data set with Mus musculus [2], 95%; with Mus musculus [3] it was 179%; in the data set with Mus musculus [4], 101%.
The matching figures for `COc1ccc(Cl)c2c1CCC(CN1CCN(c3ccc(Cl)cc3)CC1)=C2`: 184%, 202%, 159% and 160%.
On to `COc1ccc(Cl)c2c1CCC(CN1CCC(O)(c3ccccc3)CC1)=C2.Cl`, for which the Activity came out at 196% in the data set with Mus musculus [1], 249% in the data set on Mus musculus [2], 158% in the data set on Mus musculus [3] and 175% in the data set on Mus musculus [4].
With `COc1ccc2c(c1)C=C(CN1CCCC1)CC2`, the Activity in the data set with Mus musculus [1] stood at 149%; in the data set with Mus musculus [2] it was 114%; in the data set on Mus musculus [3], 129%; with Mus musculus [4], 98%.
On the same counts, the results for `COc1ccc(Cl)c2c1CCC(CN1CCC(C(=O)N3CCCCC3)CC1)=C2.Cl.O` are 235%, 170%, 149% and 124%.
The matching figures for `COc1cc2c(cc1OC)CCC(CN1CCCC1)=C2.Cl`: 101%, 173%, 95% and 135%.
